ChEMBL document CHEMBL3044983, “Antifungal activity and biotransformation of diisophorone by Botrytis cinerea” (J Agric Food Chem, 2005)
Activity calls are given as the source filed them. The calls are words filed in the database; no cut-off is given here.

What was measured:
Botrytis cinerea [1] = experiment: Antifungal activity against Botryotinia fuckeliana UCA992 assessed as inhibition of radial mycelial growth up to 200 ppm for 5 days by poisoned food technique; assay type: functional
How it was run: (§1)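 Radial growth on glucose-malt-peptone-agar (pH 6.5-7.0). Test compound was added in ethanol to final 50-200 mg/L, and ethanol was equal in control and treated plates. A 1.5 cm mycelial disk from an actively growing culture was placed at the plate centre, and radial growth was followed over 8 days. Percent inhibition was taken from colony diameters relative to the negative control, as the mean of triplicates.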

Botrytis cinerea [2] = experiment: Antifungal activity against Botryotinia fuckeliana UCA992 assessed as inhibition of radial mycelial growth up to 100 ppm for 5 days by poisoned food technique; assay type: functional, organism-based; how it was run: as §1
Botrytis cinerea [3] = experiment: Antifungal activity against Botryotinia fuckeliana 2100 assessed as inhibition of radial mycelial growth for 5 days by poisoned food technique; assay type: functional, organism-based
Botrytis cinerea [4] = experiment: Antifungal activity against Botryotinia fuckeliana 2100 assessed as inhibition of radial mycelial growth at 50 ppm for 5 days by poisoned food technique; assay type: functional; details: Botrytis cinerea, 2100, 120 h; how it was run: as §1
Botrytis cinerea [5] = experiment: Antifungal activity against Botryotinia fuckeliana UCA992 assessed as inhibition of radial mycelial growth up to 50 ppm for 5 days by poisoned food technique; assay type: functional
Botrytis cinerea [6] = experiment: Antifungal activity against Botryotinia fuckeliana UCA992 assessed as inhibition of radial mycelial growth for 5 days by poisoned food technique; assay type: functional, organism-based
Botrytis cinerea [7] = experiment: Antifungal activity against Botryotinia fuckeliana UCA992 assessed as inhibition of radial mycelial growth up to 150 ppm for 5 days by poisoned food technique; assay type: functional; how it was run: as §1

| SMILES | inhibition (Botrytis cinerea [1]) | inhibition (Botrytis cinerea [2]) | IC50 (Botrytis cinerea [3]) | inhibition (INH) (Botrytis cinerea [1]) | inhibition at 50 ppm (Botrytis cinerea [4]) | inhibition (INH) (Botrytis cinerea [5]) | IC50 (Botrytis cinerea [6]) | inhibition (INH) (Botrytis cinerea [7]) |
| --- | --- | --- | --- | --- | --- | --- | --- | --- |
| CC1(C)CC(=O)C2=C(C1)[C@@H](O)[C@]1(C)CC(C)(C)C[C@@]2(O)C1 | inactive | inactive | – | – | – | – | – | – |
| CC1(C)CC(=O)C2=C(C1)C[C@]1(C)CC(C)(C)C[C@@]2(O)C1 [DIISOPHORONE] | – | inactive | 70 ppm | 92% | 69% | 6% | 89 ppm | 76% |
| CC1(C)C[C@@]2(C)CC3=C(C(=O)CC(C)(C)[C@H]3O)[C@@](O)(C1)C2 | inactive | inactive | – | – | – | – | – | – |
| CC1(C)C[C@@]2(C)CC3=C(C(=O)CC(C)(C)[C@@H]3O)[C@@](O)(C1)C2 | inactive | inactive | – | – | – | – | – | – |
| CC1(C)C[C@@]2(O)C[C@@](C)(C1)[C@H](O)C1=C2C(=O)C[C@@](C)(CO)C1 | inactive | inactive | – | – | – | – | – | – |
